Measured values taken from ChEMBL document CHEMBL2440016, “Targeting the human parasite Leishmania donovani: discovery of a new promising anti-infectious pharmacophore in 3-nitroimidazo[1,2-a]pyridine series” (Bioorg Med Chem, 2013).

Legend:
[1] = Cytotoxicity against mouse J774.1 cells after 72 hrs by MTT assay; type: cell-based; settings: for CC50 at 72 h: J774.1 cells; for CC50: j774.1, 72 h
In short: (§1)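 Cells plated in RPMI with 10% FCS, L-glutamine and penicillin/streptomycin, 24 h at 37 °C, 6% CO2. Compound dilutions then added for 72 h. MTT 0.5 mg/mL in PBS for 2 h, formazan dissolved in DMSO, A570 with 630 nm reference. Viability taken as % of untreated control. Doxorubicin served as positive control. CC50 from the dose-response curve.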

Leishmania donovani [2] = test: Antimicrobial activity against Leishmania donovani MHOM/IN/00/DEVI amastigotes infected in mouse J774.1 cells after 120 hrs by microscopic analysis; type: functional, organism-based; settings: J774.1, 120 h
In short: (§2)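 J774A.1 macrophages seeded at 5x10⁴ cells/mL, 24 h at 37 °C, 6% CO2. L. donovani promastigotes acidified 24 h at 27 °C in Schneider 20% FCS pH 5.4, then used to infect at 10:1 for 24 h. Compounds added in duplicate, final DMSO <0.5%, 120 h at 37 °C. Cells methanol-fixed and Giemsa-stained, ≥200 cells counted for % infected. IC50 by non-linear regression, mean of three independent experiments.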

Plasmodium falciparum = test: Antiplasmodial activity against Plasmodium falciparum K1 infected in human erythrocytes after 72 hrs by SYBR Green I fluorescence assay; type: functional, organism-based; settings: K1, 72 h
In short: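 K1 strain, resistant to chloroquine, pyrimethamine and proguanil, grown in A+ human erythrocytes with RPMI 1640, HEPES, NaHCO3 and 10% A+ serum. Rings synchronized with 5% sorbitol. Compounds tested at 2% hematocrit and 1% parasitaemia, 72 h at 37 °C in 5% O2, 5% CO2, in triplicate. DNA read by SYBR Green I lysis, 15 min, ex 497/em 520 nm. IC50 from three independent experiments.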

Leishmania donovani [3] = test: Antimicrobial activity against Leishmania donovani MHOM/IN/00/DEVI promastigotes after 72 hrs by MTT assay; type: functional, organism-based
In short: (§3)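 Log-phase promastigotes in Schneider's medium with 20% FCS, 2 mM L-glutamine and penicillin/streptomycin, at 10⁶ parasites/mL. Compound dilutions run in duplicate, final DMSO <0.5%, 72 h at 27 °C. MTT 0.5 mg/mL for 6 h at 27 °C, formazan dissolved in DMSO, A570.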

HepG2 = test: (§4) Cytotoxicity against human HepG2 cells after 72 hrs by MTT assay; type: cell-based; settings: hepg2, 72 h; in short: as §1
Leishmania donovani [4] = test: Antimicrobial activity against Leishmania donovani promastigotes; type: functional, organism-based; in short: as §3
Leishmania donovani [5] = test: Antimicrobial activity against Leishmania donovani amastigotes; type: functional, organism-based; in short: as §2
[6] = as §4; type: cell-based; settings: HepG2 cells; in short: as §1
[7] = Selectivity index, ratio of CC50 for human HepG2 cells to IC50 for Leishmania donovani MHOM/IN/00/DEVI; type: functional
In short: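 SI = HepG2 CC50 / L. donovani IC50.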

[8] = Selectivity index, ratio of CC50 for mouse J774.1 cells to IC50 for Leishmania donovani MHOM/IN/00/DEVI; type: functional
Leishmania infantum = test: Antimicrobial activity against Leishmania infantum MCAN/ES/98/LLM-877 promastigotes after 72 hrs by MTT assay; type: functional, organism-based; settings: MCAN/ES/98/LLM-877, 72 h; in short: as §3
[9] = Selectivity ratio of IC50 for Plasmodium falciparum K1 to IC50 for Leishmania donovani MHOM/IN/00/DEVI promastigotes; type: functional
[10] = Selectivity ratio of IC50 for Plasmodium falciparum K1 to IC50 for Leishmania infantum MCAN/ES/98/LLM-877 promastigotes; type: functional
[11] = Selectivity ratio of IC50 for Plasmodium falciparum K1 to IC50 for Leishmania donovani MHOM/IN/00/DEVI amastigotes; type: functional
[12] = Leishmania donovani, MHOM/IN/00/DEVI, 72 h, read-out: IC50

SMILES | CC50 at 72 h [1] [µM] | IC50 (Leishmania donovani [3]; [12]) [µM] | CC50 at 72 h [6] [µM] | Ratio CC50/IC50 [7] | Ratio CC50/IC50 [8] | further results
CCCCCCCCCCCCCCCCOP(=O)([O-])OCC[N+](C)(C)C [MILTEFOSINE] | 94.6 | – | – | – | – | IC50 (Leishmania donovani [2]): 6.8 µM
O=C1C(O)=C([C@H]2CC[C@H](c3ccc(Cl)cc3)CC2)C(=O)c2ccccc21 [ATOVAQUONE] | – | – | – | – | – | IC50 (Plasmodium falciparum): 0.0015 µM
O=[N+]([O-])c1c(CS(=O)(=O)c2ccccc2)nc2ccc(-c3ccc4ccccc4c3)cn12 | – | – | – | – | – | IC50 (Leishmania donovani [3]): ND(Insoluble); CC50 (HepG2): ND(Insoluble); CC50 [1]: ND(Insoluble)
CSc1ccc(OCc2ncc([N+](=O)[O-])n2C)cc1 [FEXINIDAZOLE] | – | – | – | – | – | IC50 (Leishmania donovani [4]): 5.6 µM; IC50 (Leishmania donovani [5]): 2.8 µM
COc1ccc(-c2ccc3nc(CS(=O)(=O)c4ccccc4)c([N+](=O)[O-])n3c2)cc1 | – | – | – | – | – | IC50 (Leishmania donovani [3]): ND(Insoluble); CC50 (HepG2): ND(Insoluble); CC50 [1]: ND(Insoluble)
Cc1ccc(S(=O)(=O)Cc2cn3cc(Cl)ccc3n2)cc1 | 33.3 | 33.5 | 68.3 | 2 | 0.9 | –
Cc1ccc(S(=O)(=O)Cc2cn3cc(Br)ccc3n2)cc1 | 20.9 | > 50 | 28.9 | <0.6 | <0.4 | –
Cc1ccc(S(=O)(=O)Cc2nc3ccc(Br)cn3c2[N+](=O)[O-])cc1 | 44.3 | 44.1 | 5.9 | 0.13 | 1 | –
COc1ccc(Sc2c([N+](=O)[O-])cc(C#N)cc2[N+](=O)[O-])cc1 | – | – | – | – | – | IC50 (Leishmania donovani [5]): 0.7 µM
O=S(=O)(Cc1cn2cc(I)ccc2n1)c1ccccc1 | 5.2 | > 50 | 5 | <0.1 | <0.1 | –
N=C(N)c1ccc(OCCCCCOc2ccc(C(=N)N)cc2)cc1 [PENTAMIDINE] | 1 | – | – | 0.4 | 0.1 | IC50 (Leishmania donovani [2]): > 20 µM
O=[N+]([O-])c1c(CS(=O)(=O)c2ccccc2)nc2ccc(Br)cn12 | 34.3 | 14 | > 100 | >7.1 | 2.5 | IC50 (Plasmodium falciparum): 41.2 µM; IC50 (Leishmania donovani [2]): > 25 µM; IC50 (Leishmania infantum): > 25 µM
O=[N+]([O-])c1c(CS(=O)(=O)c2ccc(I)cc2)nc2ccc(Br)cn12 | 16.2 | > 50 | 20.3 | <0.4 | <0.3 | –
O=[N+]([O-])c1c(CS(=O)(=O)c2ccc(Cl)cc2)nc2ccc(I)cn12 | 43.6 | 29.1 | > 50 | >1.7 | 1.5 | –
COc1cc(-c2ccc3nc(CS(=O)(=O)c4ccccc4)c([N+](=O)[O-])n3c2)cc(OC)c1OC | 5 | > 50 | 34.7 | <0.7 | <0.1 | –
O=S(=O)(Cc1cn2cc(Cl)ccc2n1)c1ccc(Cl)cc1 | 68.7 | > 50 | 71.5 | <1.4 | <1.3 | –
C[C@@H]1[C@H](O)[C@@H](C)/C=C/C=C/C=C/C=C/C=C/C=C/C=C/[C@H](O[C@@H]2O[C@H](C)[C@@H](O)[C@H](N)[C@@H]2O)C[C@@H]2O[C@](O)(C[C@@H](O)C[C@@H](O)[C@H](O)CC[C@@H](O)C[C@@H](O)CC(=O)O[C@H]1C)C[C@H](O)[C@H]2C(=O)O [AMPHOTERICIN B] | 3.1 | – | – | – | – | IC50 (Leishmania donovani [2]): 0.07 µM; IC50 (Leishmania infantum): 0.04 µM
O=[N+]([O-])c1c(CS(=O)(=O)c2ccc(Br)cc2)nc2ccc(Br)cn12 | 28.2 | 24.3 | 39 | 1.6 | 1.1 | –
O=S(=O)(Cc1cn2cc(Br)ccc2n1)c1ccc(Cl)cc1 | 43.9 | > 50 | 23 | <0.5 | <0.9 | –
O=[N+]([O-])c1c(CS(=O)(=O)c2ccccc2)nc2c(Br)cc(Br)cn12 | > 25 | 1.8 | > 31 | >17.2 | >13.4 | IC50 (Plasmodium falciparum): 16 µM; Ratio IC50 [9]: 8.9; Ratio IC50 [10]: 4.8; IC50 (Leishmania donovani [2]): 5.5 µM; IC50 (Leishmania infantum): 3.3 µM; Ratio IC50 [11]: 3
O=[N+]([O-])c1c(CS(=O)(=O)c2ccc(Cl)cc2)nc2ccc(Cl)cn12 | 42.4 | 23 | > 25 | 1.1 | 1.8 | –
O=[N+]([O-])c1c(CS(=O)(=O)c2ccccc2)nc2ccc(-c3cccc(C(F)(F)F)c3)cn12 | – | – | – | – | – | IC50 (Leishmania donovani [3]): ND(Insoluble); CC50 (HepG2): ND(Insoluble); CC50 [1]: ND(Insoluble)
O=[N+]([O-])c1c(CS(=O)(=O)c2ccc(Cl)cc2)nc2ccc(Br)cn12 | 51.1 | 45.4 | 5.5 | 0.12 | 1.1 | –
O=[N+]([O-])c1c(CS(=O)(=O)c2ccccc2)nc2ccc(I)cn12 | 27 | 12.6 | > 100 | >7.9 | 2.1 | –
